Assay outcomes: PubChem, several laboratories
In the library only some 4.6% were active in any assay of this set; here they are far more common.
ALR H2O2 inh – inhibitors of human ALR sulfhydryl oxidase, primary screen, biochemical, H2O2 detection, HRP-luminol luminescence, single point. purified ALR, DTT oxidation. inhibition, % (no concentration beside the values). actives 3.8% (n = 290,000). AID 485317, 2010;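 active = mean replicate inhibition above about 79%, with every replicate also reaching it, limit read from the data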
Target sequence (P55789 whole entry, looked up): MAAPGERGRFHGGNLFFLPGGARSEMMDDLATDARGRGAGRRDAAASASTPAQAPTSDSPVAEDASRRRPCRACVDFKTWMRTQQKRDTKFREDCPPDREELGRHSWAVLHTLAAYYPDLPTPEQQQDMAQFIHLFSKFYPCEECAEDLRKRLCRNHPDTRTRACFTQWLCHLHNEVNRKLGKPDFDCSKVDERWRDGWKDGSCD
FAS TE block – FAS thioesterase domain inhibitors, primary screen, biochemical, fluorescence intensity, uHTS | AID 602261, 2012 | actives 0.67% (n = 360,000) | Fatty acid synthase (Homo sapiens), P49327 | recombinant FAS-TE, OMFH fluorogenic substrate, fluorescence endpoint | inhibition, % at 15 µM;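 active = compounds whose normalised, plate-corrected inhibition of enzyme fluorescence in the single-dose primary screen is 50% or more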
HDAC3 inhib – HDAC3 deacetylase inhibitors, primary screen, biochemical, fluorescence, cell-free homogeneous; Histone deacetylase 3 (Homo sapiens), O15379; recombinant HDAC3, fluorogenic peptide/trypsin coupled; inhibition, % at 8.3 µM; actives 0.15% (n = 320,000); AID 2718, 2010; in the data active = inhibition above about 26%, passing the limit was not always enough
UCH37 inh – inhibitors of human UCH37 deubiquitinase, primary screen, biochemical, Ub-AMC cleavage, fluorescence | actives 0.33% (n = 330,000) | purified proteasome/UCH37 | AID 588478, 2011 | inhibition, % (concentration not given with the values);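 active = mean inhibition over replicate wells above about 20%, limit read from the data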
Target sequence (Q9Y5K5 whole entry, looked up): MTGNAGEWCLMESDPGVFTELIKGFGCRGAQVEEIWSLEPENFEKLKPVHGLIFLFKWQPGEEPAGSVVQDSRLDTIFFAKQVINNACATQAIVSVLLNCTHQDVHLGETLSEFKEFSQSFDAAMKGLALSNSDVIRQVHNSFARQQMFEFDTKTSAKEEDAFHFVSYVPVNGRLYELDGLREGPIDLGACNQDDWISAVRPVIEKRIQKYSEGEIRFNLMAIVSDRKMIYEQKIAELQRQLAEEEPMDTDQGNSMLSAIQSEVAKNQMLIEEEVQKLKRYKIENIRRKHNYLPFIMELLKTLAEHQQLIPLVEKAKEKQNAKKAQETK
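Reagent: Ub-AMC substrate; assay system: Proteasome-associated human UCH37 deubiquitinase; controls: no-proteasome and no-compound wells; read-out: % inhibition of Ub-AMC cleavage fluorescence; timing: 30 min preincubation with enzyme, 25 min cleavage at room temperature; signal: AMC fluorescence from Ub-AMC cleavage, excitation 355 nm, emission 460 nm; buffer or medium: Tris-HCl pH 7.4 plus ovalbumin, ATP-MgCl2, DTT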
Rtt109 HAT inh – inhibitors of C. albicans Rtt109/Vps75 HAT, primary screen, biochemical, ThioGlo CoA-SH fluorescence, plate reader; purified Rtt109/Vps75, 4 h; Histone acetyltransferase RTT109 (Candida albicans (strain SC5314 / ATCC MYA-2876)), …; actives 0.16% (n = 330,000); inhibition, % at 34.9 µM;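 active = inhibition of at least 50% in every replicate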
PfM18AAP inh – PfM18AAP inhibitors, malaria aminopeptidase, primary screen, biochemical, QFRET, recombinant enzyme; H-Glu-NHMec fluorogenic cleavage; inhibition, % at 7.35 µM; actives 1.2% (n = 290,000);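 active = inhibition above the campaign mean inhibition over all tested compounds plus 3 SD, cut at about 28% in these data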
Hits are given with their value; 0 = inactive; ? = inconclusive; - = no result shown; ! = not confirmed by another sample.

SMILES	ALR H2O2 inh	FAS TE block	HDAC3 inhib	UCH37 inh	Rtt109 HAT inh	PfM18AAP inh
O=C(CSCc1ccc(Cl)cc1)NN=C1CCCC1	0	0	0	0	0	0
CC(C)(C)c1cc[n+](-c2[nH]c(=O)sc2C=N/N=C(\[O-])c2cccnc2)cc1	-	-	-	21	-	-
Cc1ccc(C)c(C(=O)COC(=O)c2cc([N+](=O)[O-])ccc2N2CCOCC2)c1	-	0	0	0	0	-
CC1CC(Nc2ccccc2N)=CC(=O)O1 (centres undefined)	86	0	0	0	0	0
O[C@@H]1C[C@H](c2ccc(Cl)cc2)N(CC2CCCCC2)C[C@H]1n1cc(C2CC2)nn1	-	0	-	-	-	-
O=C(O)CCC(=O)NCCn1c(-c2ccccc2)csc1=Nc1ccccc1	92.2	0	0	0	0	0
Cc1ccccc1C(=O)NNc1ccc(-c2csnn2)cc1	-	0	0	0	0	30.3
O=C(O)/C=C/C(=O)Nc1ccc2c(c1)C(=O)c1ccccc1C2=O	96.7	0	0	0	0	0
CCOc1ccc(C=NOCC(=O)NCc2cccs2)cc1	-	-	-	0	-	-
COC(=O)C1C(O)=C(C(C)=N)C(=O)CC1(C)C (centres undefined)	98	0	0	0	0	0
Cc1cc(C=NNC(=O)c2nn(C)cc2Cl)c(C)n1-c1cccc(Br)c1	-	-	-	0	-	-
CC(=NNC(=O)CNC(=O)Cc1ccc(Cl)cc1)c1ccco1	-	-	-	0	-	-
COc1ccc(C=NN2C(=O)CSC2=S)cc1	-	-	-	0	-	-
Cc1ccnn1CCC(=O)N1CCCC(Nc2ccc(C(C)C)cc2)C1 (centres undefined)	-	0	-	-	-	-
O=C(NCCSCc1ccco1)Nc1cc(Cl)cc(Cl)c1	89	0	0	0	0	0
CN1CCN(c2nc(Nc3ccc(F)cc3)nc(Nc3ccc(F)cc3)n2)CC1	91	0	0	0	0	0
Cc1ccc(NC(=O)CSc2ncc3ccccn23)cc1	99.2	0	?	0	0	0
CN(C)/C=C1\C(=O)Nc2ccccc21	99	0	0	0	0	0
Oc1ccccc1/C=N/n1c(COc2ccccc2)n[nH]c1=S	0	0	0	-	0	28
C#CCOCCOCCOCCNc1nc(N2CCN(C(=O)[C@H](CCCN=C(N)N)n3cc(C(N)[C@@H](C)CC)nn3)CC2)nc(N2CCN(C(=O)[C@H](CCCCN)n3cc([C@@H](N)CC(N)=O)nn3)CC2)n1 (some centres undefined)	0	0	0	0	80	-
O=C(NN=Cc1ccco1)c1cccc(N2Cc3ccccc3C2)c1	-	-	-	0	-	-
Cc1ccc(C)c(N2CCN(CC(=O)Nc3ccc([N+](=O)[O-])cc3C(=O)Nc3ccccc3F)CC2)c1	0	0	0	0	0	0
O=S(=O)(Nc1ccc(Nc2ccccc2)cc1)c1ccc(F)cc1	98.0	0	0	0	0	-
CCOc1c(C)cc(-c2ncccc2O)cc1C	92!	0	0	0	0	0
O=C(C=NO)Nc1ccccc1C(=O)O	-	-	-	0	-	-
SMILES	ALR H2O2 inh	FAS TE block	HDAC3 inhib	UCH37 inh	Rtt109 HAT inh	PfM18AAP inh
Cc1ccc(C=NNC(=O)Cn2nc(C)c([N+](=O)[O-])c2C)o1	-	-	-	0	-	-
COc1ccc(S(=O)(=O)N(C)CC(=O)N2CCOCC2)cc1	0	0	0	0	0	0
COc1ccc2nc(C)cc(SCC(=O)NN=Cc3ccc(O)cc3O)c2c1	-	-	-	0	-	-
Cc1cc(C)c(-n2nnnc2SCC(=O)c2cccs2)c(C)c1	0	0	0	0	60.2	0
Cc1cc(C)n(-c2nncn2N=Cc2ccccc2F)n1	-	-	-	0	-	-
Cc1[nH][nH]c(=O)c1C(c1ccc(-c2ccccc2C(=O)O)o1)c1c(C)[nH][nH]c1=O	0	0	0	24	0	0
Cc1cc(Br)cc(C)c1NC(=S)NC(=O)CC(C)C	90	0	0	0	0	0
O=C(O)/C=C/C(=O)Nc1ccc(S(=O)(=O)N2CCCC2)cc1	0	0	0	0	63.7	0
COc1cc(C=NNc2ccc(C(F)(F)F)cn2)cc(OC)c1O	-	-	-	0	-	-
O=C(CN1CCN(c2ccccc2)CC1)Nc1ccncc1	99	0	0	0	0	0
O=C(CCN1CCCCO1)N1CCCC(N2CCN(c3ccc(F)cc3)CC2)C1 (centres undefined)	97.4	0	0	0	0	0
O=c1c(=Cc2cc([N+](=O)[O-])cc([N+](=O)[O-])c2O)sc2nc3ccccc3n12	-	-	-	27	-	-
CCN(CC(O)Cn1c2ccccc2c2ccccc21)S(=O)(=O)c1ccc(F)cc1 (centres undefined)	0	0	30	0	0	0
COc1ccc(Br)cc1CNc1ccc2[nH]c(=O)[nH]c2c1	99	0	0	0	0	0
CCCC(=O)Nc1ccc(C(=O)NNC(=S)NC(=O)c2cccs2)cc1	0	0	0	0	60	0
Cc1cccc(-c2nc(CS(=O)CC(=O)NCc3cccs3)c(C)o2)c1 (centres undefined)	-	0	0	0	0	0
CC(C(=O)NC1CCCC1)N(C(=O)c1snc(C(N)=O)c1N)c1ccc2c(c1)OCCO2 (centres undefined)	96	0	0	0	0	0
CCn1c(SCC(=O)c2c(N)n(C3CC3)c(=O)[nH]c2=O)nnc1-c1ccccc1OC	0	0	0	0	0	-
O=C(NNC(=S)Nc1ccccc1)c1cccc(Br)c1	0	0	0	0	-	0
COc1cccc2cc(C(=O)Nc3cc(C)cc(C)c3)c(=NNS(=O)(=O)c3ccccc3)oc12	-	-	-	0	-	-
CCc1nc(NCc2ccco2)c2oc3ccccc3c2n1	88	0	0	0	0	0
O=C(Nc1cccs1)Nc1ccccc1Cl	89	0	0	0	0	0
CC(=O)Nc1ccc(S(=O)(=O)N2CCN=C2SCc2cccnc2)cc1	98	0	0	0	0	0
COc1cc(C=NNC(=O)NC23CC4CC(CC(C4)C2)C3)ccc1O	-	-	-	0	-	-
NC(=NOCC(=O)Nc1ccccc1)c1nonc1N	-	-	-	0	-	-
SMILES	ALR H2O2 inh	FAS TE block	HDAC3 inhib	UCH37 inh	Rtt109 HAT inh	PfM18AAP inh
COCCn1cnnc1SCC(=O)Nc1ccc(N2CCCCC2)cc1	95.4	0	0	0	0	-
CCC(/C=N/NC(=O)C(N)=O)CC	98	0	0	-	0	0
CC(=O)Nc1cccc(NC(=O)c2cccc(-c3ccc(O)cc3)c2)c1	99	0	0	0	0	0
CC1(C)CC(=NO)c2cc3c(nc2C1)CCCC3	-	-	-	0	-	-
COc1ccc(OC)c(C=NNC(=O)CCc2ccc(O)c(O)c2)c1	-	-	-	0	-	-
N#Cc1c(-c2ccccc2)c(-c2ccccc2)nn(CC(=O)NNC(=O)Nc2ccccc2)c1=O	0	0	0	0	0	0
Fc1ccc2[nH]c3c(Cl)ncnc3c2c1	95	0	0	0	0	0
CCn1c(-c2ccccc2O)n[nH]c1=S	92	0	0	0	0	0
CC1(C)Cc2c(sc(NC(=O)/C=C/C(=O)O)c2C#N)CO1	0	0	0	0	0	0
